Reference: ChEMBL document CHEMBL1143606, “3-Aminopyrazole inhibitors of CDK2/cyclin A as antitumor agents. 2. Lead optimization” (J Med Chem, 2005)
Converted amounts (≈) assume the structure as drawn. “And” between values parts separate entries of the source, which are not always exact repeats. Identical values can stand only once.

Key:
HT-29 [1] = assay: Percent of BrdU incorporation in Brdu positive HT-29 cells at 1 uM concentration of compound; format: functional, Homo sapiens
HT-29 [2] = assay: Percent of BrdU incorporation in Brdu positive HT-29 cells at 3 uM concentration of compound; format: functional, Homo sapiens
[3] = molecular target: T1, Cyclin-dependent kinase 1/cyclin B (Homo sapiens, UniProt P06493); assay: Inhibition of cyclin dependent kinase 1-cyclin B (n=4); format: protein-complex assay
Procedure, shortened: (§1)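 IC50 from at least two independent experiments; value is the mean of IC50s obtained by nonlinear least-squares regression fitting. Coefficient of variation of the mean 10% to 24%. GSK-3β belonged to a panel of 30 serine-threonine and tyrosine kinases.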

[4] = molecular target: T2, Cyclin-dependent kinase 2/cyclin E (Homo sapiens, UniProt P24941); assay: Inhibition of cyclin dependent kinase 2-cyclin E (n=4); format: protein-complex assay
Procedure, shortened: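 Kinase inhibition assay run by a previously reported method. IC50 is the mean of values from nonlinear least-squares regression fits, with at least two independent experiments per compound. Coefficient of variation of the mean was 10% to 24%.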

[5] = Inhibition of glycogen synthase kinase-3 beta (n=6); procedure, shortened: as §1
[6] = molecular target: T3, Cyclin-dependent kinase 4/cyclin D1 (Homo sapiens, UniProt P11802); assay: Inhibition of cyclin-dependent kinase 4-cyclin D1 (n=2); format: protein-complex assay; procedure, shortened: as §1
[7] = molecular target: Cyclin-dependent kinase 5/CDK5 activator 1 (Homo sapiens, UniProt Q00535); assay: Inhibition of cyclin-dependent kinase 5 p25 alpha (n=4); format: protein-complex assay; procedure, shortened: as §1
HT-29 [8] = assay: Inhibitory concentration towards human colon cancer HT-29 cell line; format: functional, cell-based
HCT-116 = assay: Inhibitory concentration towards HCT 116 human colon cancer cell line; format: functional, cell-based
A2780 [9] = assay: Inhibitory concentration towards Human ovarian carcinoma cell line A2780; format: functional, cell-based
A2780 [10] = assay: Inhibitory concentration towards human ovarian carcinoma cell line A2780; format: functional, cell-based
[11] = molecular target: Cyclin-dependent kinase 2/cyclin A (Homo sapiens, UniProt P24941); assay: Inhibition of cyclin dependent kinase 2-cyclin A; format: protein-complex assay
[12] = Half-life of compound in plasma of CD-1 mice upon o.s. dose; format: ADME, cell-free; details: CD-1, mouse, po
Procedure, shortened: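 Mice dosed orally at 10 mg/kg in PEG 400/glucosate vehicle (preliminary PK, with iv and oral legs); plasma terminal half-life determined.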

[13] = mouse, in vivo
[14] = rat, plasma
[15] = mouse, in vivo; remark: listed apart in the source
[16] = mouse, in vivo, iv
physchem [17] = details: aqueous buffer
physchem [18] = details: aqueous buffer, pH 7
HT-29 [19] = assay: Percent of BrdU incorporation in HT-29 cells at 1 uM concentration of compound; format: functional
HT-29 [20] = assay: Percent of BrdU incorporation in HT-29 cells at 3 uM concentration of compound; format: functional
[21] = Inhibition of glycogen synthase kinase-3 beta (n=13); procedure, shortened: as §1
[22] = molecular target: T1, Cyclin-dependent kinase 1/cyclin B; assay: Inhibition of cyclin dependent kinase 1-cyclin B (n=6); format: protein-complex assay; procedure, shortened: as §1
[23] = molecular target: T2, Cyclin-dependent kinase 2/cyclin E; assay: Inhibition of cyclin dependent kinase 2-cyclin E (n=6); format: protein-complex assay; procedure, shortened: as §1
[24] = molecular target: T3, Cyclin-dependent kinase 4/cyclin D1; assay: Inhibition of cyclin-dependent kinase 4-cyclin D1 (n=4); format: protein-complex assay; procedure, shortened: as §1
A2780 [25] = assay: Percent inhibition tumor growth of Human ovarian cancer cell A2780 in mice when administered 7.5 mg/kg twice a day for 20 days; format: functional; details: Mus musculus, A2780, 480 h
Procedure, shortened: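 A2780 tumor kept by sc passage of 20-30 mg brei in athymic mice. Fragments implanted sc in left flank of nude mice, 10 mice/group. Dosing began at measurable tumors (mean 0.13 g, day 8). Dosed orally in 50% PEG 400/glucosate. Body weight followed. Data from a single experiment.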

T3 sequence (P11802 whole entry): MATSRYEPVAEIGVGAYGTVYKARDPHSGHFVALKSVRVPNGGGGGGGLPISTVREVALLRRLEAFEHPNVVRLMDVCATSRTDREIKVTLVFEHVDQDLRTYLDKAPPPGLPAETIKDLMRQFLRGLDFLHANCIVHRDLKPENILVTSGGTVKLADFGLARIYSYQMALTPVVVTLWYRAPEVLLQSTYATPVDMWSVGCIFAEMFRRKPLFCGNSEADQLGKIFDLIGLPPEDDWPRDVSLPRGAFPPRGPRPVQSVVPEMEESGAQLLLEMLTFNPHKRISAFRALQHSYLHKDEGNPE
T3 sequence (P24385 whole entry, further chain): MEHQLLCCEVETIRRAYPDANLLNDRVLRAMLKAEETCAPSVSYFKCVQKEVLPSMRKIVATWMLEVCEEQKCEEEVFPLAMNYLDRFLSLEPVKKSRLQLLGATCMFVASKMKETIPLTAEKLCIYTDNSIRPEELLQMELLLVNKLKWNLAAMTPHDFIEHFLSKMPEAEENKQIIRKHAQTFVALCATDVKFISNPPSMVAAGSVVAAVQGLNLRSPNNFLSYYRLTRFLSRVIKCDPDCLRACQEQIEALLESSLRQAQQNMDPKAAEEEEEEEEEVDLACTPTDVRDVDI
Chain of Cyclin-dependent kinase 5/CDK5 activator 1 (Q00535 whole entry): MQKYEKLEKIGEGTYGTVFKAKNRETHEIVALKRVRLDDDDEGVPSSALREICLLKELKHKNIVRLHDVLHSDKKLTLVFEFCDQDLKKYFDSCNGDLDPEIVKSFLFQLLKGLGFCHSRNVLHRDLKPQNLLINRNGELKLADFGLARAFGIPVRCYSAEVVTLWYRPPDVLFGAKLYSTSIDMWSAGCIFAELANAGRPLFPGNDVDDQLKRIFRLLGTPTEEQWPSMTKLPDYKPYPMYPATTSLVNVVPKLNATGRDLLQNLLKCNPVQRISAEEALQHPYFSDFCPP
Chain of Cyclin-dependent kinase 5/CDK5 activator 1 (Q15078 whole entry, further chain): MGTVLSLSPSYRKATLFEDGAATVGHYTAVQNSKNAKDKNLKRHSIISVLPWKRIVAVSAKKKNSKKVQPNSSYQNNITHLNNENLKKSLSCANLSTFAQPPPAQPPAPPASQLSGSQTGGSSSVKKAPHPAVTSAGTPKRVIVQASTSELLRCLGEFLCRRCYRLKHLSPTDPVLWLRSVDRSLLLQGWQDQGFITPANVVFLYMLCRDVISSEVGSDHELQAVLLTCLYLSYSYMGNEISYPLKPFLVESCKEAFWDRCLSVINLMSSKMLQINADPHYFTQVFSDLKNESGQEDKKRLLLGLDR

SMILES	IC50 (A2780 [10])	IC50 [11]	Binding [14]	solubility (physchem [18])	further results
C[C@H](C(=O)Nc1cc(C2CC2)[nH]n1)c1ccc(N2CCOC2=O)cc1	0.79 µM	0.02 µM	73% and 74%	232 µM (≈ 79 µg/mL)	Activity (HT-29 [1]): 65%; Activity (HT-29 [2]): 0.7%; IC50 [3]: 0.243 µM; IC50 [4]: 0.037 µM; IC50 [5]: 0.406 µM; IC50 [6]: > 10 µM; IC50 [7]: 0.057 µM; IC50 (HT-29 [8]): 0.751 µM; IC50 (HCT-116): 1.13 µM; IC50 (A2780 [9]): 0.716 µM; half-life [12]: 3.1 h; Clearance [13]: 0.282 L/h/kg; Vss [15]: 0.573 L/kg; T1/2 [16]: 2.8 min; solubility (physchem [17]): 225 µM (≈ 76.6 µg/mL)
COC(C(=O)Nc1cc(C2CC2)[nH]n1)c1ccccc1 (configuration not stated)		5 µM			
C[C@H](C(=O)Nc1cc(C2CC2)[nH]n1)c1ccc(N2CCCC2=O)cc1	0.8 µM	0.037 µM			Brdu positive (HT-29 [19]): 25%; Brdu positive (HT-29 [20]): 4%; IC50 [21]: 0.732 µM; IC50 [22]: 0.208 µM; IC50 [23]: 0.055 µM; IC50 [24]: > 10 µM; IC50 (HT-29 [8]): 0.639 µM; IC50 (HCT-116): 1.35 µM; IC50 (A2780 [9]): 0.744 µM; inhibition in vivo at 7.5 mg/kg (A2780 [25]): 73%
CC(C(=O)Nc1cc(C2CC2)[nH]n1)c1ccc(N2C(=O)CCC2c2ccccc2)cc1 (configuration not stated)	15.3 µM	0.2 µM	97%	50 µM (≈ 20.7 µg/mL)	
CC(C(=O)Nc1cc(C2CC2)[nH]n1)c1ccccc1 (configuration not stated)		0.169 µM			
CO[C@@H](C(=O)Nc1cc(C2CC2)n[nH]1)c1ccccc1		> 10 µM			
CC(C(=O)Nc1cc(C2CC2)[nH]n1)c1ccc(N2C(=O)CNC2=O)cc1 (configuration not stated)	> 10 µM	0.124 µM			
CO[C@H](C(=O)Nc1cc(C2CC2)n[nH]1)c1ccccc1		2 µM			
CC(C(=O)Nc1cc(C2CC2)[nH]n1)c1ccc(N2CC(=O)NC2=O)cc1 (configuration not stated)	4.54 µM	0.017 µM	67%	201 µM (≈ 71 µg/mL)	
N[C@H](C(=O)Nc1cc(C2CC2)[nH]n1)c1ccccc1		0.96 µM			
C[C@H](C(=O)Nc1cc(C2CC2)[nH]n1)c1ccc(N2CCCC2)cc1	0.22 µM		98%	24 µM (≈ 7.79 µg/mL)	
C[C@H](C(=O)Nc1cc(C2CC2)[nH]n1)c1ccc(N2CCNC2=O)cc1	1.27 µM	0.002 µM	74%	> 225 µM	
CC(C(=O)Nc1cc(C2CC2)[nH]n1)c1ccc(N2CCNC2=O)cc1 (configuration not stated)	2.25 µM	0.012 µM	74%	224 µM (≈ 76 µg/mL)	
CC(C(=O)Nc1cc(C2CC2)[nH]n1)c1ccc(N2CCCC2=O)cc1 (configuration not stated)	0.63 µM	0.169 µM			
C[C@@H](C(=O)Nc1cc(C2CC2)[nH]n1)c1ccc(N2CCCC2=O)cc1	12.2 µM	2.5 µM			
C[C@H](C(=O)Nc1cc(C2CC2)[nH]n1)c1ccc(N2Cc3ccccc3C2=O)cc1	1.02 µM	0.002 µM		5 µM (≈ 1.93 µg/mL)	
C[C@@H](C(=O)Nc1cc(C2CC2)[nH]n1)c1ccc(N2Cc3ccccc3C2=O)cc1		0.17 µM		51 µM (≈ 19.7 µg/mL)	
CC(C(=O)Nc1cc(C2CC2)[nH]n1)c1ccc(N2CCCCC2=O)cc1 (configuration not stated)	> 10 µM	0.24 µM			
C[C@H](C(=O)Nc1cc(C2CC2)[nH]n1)c1ccccc1		0.084 µM			

SMILES	IC50 (A2780 [10])	IC50 [11]	Binding [14]	solubility (physchem [18])	further results
CC(C(=O)Nc1cc(C2CC2)[nH]n1)c1ccc(N2Cc3ccccc3C2=O)cc1 (configuration not stated)	4.75 µM	0.013 µM		12 µM (≈ 4.64 µg/mL)	
CC(C(=O)Nc1cc(C2CC2)[nH]n1)c1ccc(N2CCCS2(=O)=O)cc1 (configuration not stated)	5.24 µM		78%	135 µM (≈ 50.6 µg/mL)	
CC(C(=O)Nc1cc(C2CC2)[nH]n1)c1ccc(N2CCN(C)C2=O)cc1 (configuration not stated)	1.68 µM	0.029 µM			
C[C@@H](C(=O)Nc1cc(C2CC2)[nH]n1)c1ccc(N2CCOC2=O)cc1		2.5 µM	72%	220 µM (≈ 74.9 µg/mL)	
C[C@H](C(=O)Nc1cc(C2CC2)[nH]n1)c1ccc(N2CCN(C)C2=O)cc1	1.4 µM	0.017 µM			
C[C@@H](C(=O)Nc1cc(C2CC2)[nH]n1)c1ccc(N2CCNC2=O)cc1	13.2 µM	0.455 µM	74%	220 µM (≈ 74.7 µg/mL)	
O=C(Nc1cc(C2CC2)[nH]n1)C(c1ccccc1)c1ccccc1		> 10 µM			
CC(C(=O)Nc1cc(C2CC2)[nH]n1)c1ccc(-n2cc[nH]c2=O)cc1 (configuration not stated)	6.98 µM	0.011 µM	74%	233 µM (≈ 78.6 µg/mL)	
CC(C(=O)Nc1cc(C2CC2)[nH]n1)c1ccc(N2C(=O)CCC2C)cc1 (configuration not stated)	6.4 µM	0.15 µM	67%	222 µM (≈ 78.2 µg/mL)	
O=C(Nc1cc(C2CC2)[nH]n1)C(F)c1ccccc1 (configuration not stated)		0.099 µM			
C[C@@H](C(=O)Nc1cc(C2CC2)[nH]n1)c1ccccc1		6 µM			
CC(C(=O)Nc1cc(C2CC2)[nH]n1)c1ccc(N2CCC(C(N)=O)C2=O)cc1 (configuration not stated)	5.71 µM	0.02 µM	57%	120 µM (≈ 45.8 µg/mL)	
C[C@@H](C(=O)Nc1cc(C2CC2)[nH]n1)c1ccc(N2CCN(C)C2=O)cc1		8.5 µM			
CC(C(=O)Nc1cc(C2CC2)[nH]n1)c1ccc(N2CCN(Cc3ccccc3)C2=O)cc1 (configuration not stated)		1.45 µM			
CC(C(=O)Nc1cc(C2CC2)[nH]n1)c1ccc(-n2cn[nH]c2=O)cc1 (configuration not stated)	8.39 µM	0.073 µM	58%	109 µM (≈ 36.9 µg/mL)	
CC(C(=O)Nc1cc(C2CC2)[nH]n1)c1ccc(N2CCCC2)cc1 (configuration not stated)	0.37 µM		96%	3 µM (≈ 0.973 µg/mL)	
O=C(Nc1cc(C2CC2)n[nH]1)C(=O)c1ccccc1		2.6 µM			
O=C(Cc1ccc2ccccc2c1)Nc1cc(C2CC2)n[nH]1			99%	22 µM (≈ 6.41 µg/mL)	
CC(C(=O)Nc1cc(C2CC2)[nH]n1)c1ccc(N2CCOC2=O)cc1 (configuration not stated)	1.04 µM	0.025 µM	73%	222 µM (≈ 75.6 µg/mL)	
